ChEMBL document CHEMBL1275586, “Phenotypic susceptibility to bevirimat in isolates from HIV-1-infected patients without prior exposure to bevirimat” (Antimicrob Agents Chemother, 2010)

How the values were obtained:
Assay type in all cases: functional, MT2
[1] = test system: Human immunodeficiency virus 1; assay: Antiviral activity against Human immunodeficiency virus 1 isolate 33 harboring Gag-capsid I138L, V215L, V218P, H219Q, I223V, M228I, G248T, N252S, N253T, I256M, E312D and A326S mutant gene and protease T12S/T, I13V/I, I15V, L19I, S37T, L63V/A/P/L and I72V/I mutant gene infected in human MT-2 cells by XTT-assay relative to wild-type
Method in brief: (§1)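 Patient Gag-protease (SfoI-XmaI) fragments were ligated into the pXXLAI backbone, with colonies pooled to keep quasispecies. Virus came from 293T transfection, harvested at 2 days. MT-2 infection at 37°C used an input giving XTT signal-to-noise of 2.5–4.0 (≈MOI 0.001). Cells at ≈17,000/well with drug dilutions, 5 days, 37°C; XTT 1 h, A450–650. EC50 from % cell death; fold change vs wild-type LAI.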

[2] = test system: Human immunodeficiency virus 1; assay: Antiviral activity against Human immunodeficiency virus 1 isolate 39 harboring Gag-capsid A146P, I147L, V215L, M228I, G248A, R286K, A326S, G357S and V362I mutant gene and protease K14R, E35D, M36I, S37N, R41K, K45R, D60E, I62V and I64V mutant gene infected in human MT-2 cells by XTT-assay relative to wild-type; method in brief: as §1
[3] = test system: Human immunodeficiency virus 1; assay: Antiviral activity against Human immunodeficiency virus 1 isolate 21 harboring Gag-capsid I138L, A146P, I147L/I, V159I/V, E211D, V215L, N252H/N, R286K/R and K331R/K mutant gene and protease E35D, M36I, S37N, I62V and L63C mutant gene infected in human MT-2 cells by XTT-assay relative to wild-type; method in brief: as §1
[4] = test system: Human immunodeficiency virus 1; assay: Antiviral activity against Human immunodeficiency virus 1 isolate 29 harboring Gag-capsid I138M, A146P, R286K, T303V and A326S mutant gene and protease L10F, I13V, V32I, M36L, S37N, L38W, P39Q, M46I, I47V, I50V, I62V, L63P, A71I, I72V and V82A mutant gene infected in human MT-2 cells by XTT-assay relative to wild-type; method in brief: as §1
[5] = test system: Human immunodeficiency virus 1; assay: Antiviral activity against Human immunodeficiency virus 1 isolate 1 harboring Gag-capsid I138L, V159I, E203D, V215L, I223V, T280V, E312D and V323I mutant gene and protease L10I, K20R, M36I, S37N, G48V, I54M, I62V, L63P, A71V, I72V, V82A, I84V, L90M and I93L/I mutant gene infected in human MT-2 cells by XTT-assay relative to wild-type; method in brief: as §1
[6] = test system: Human immunodeficiency virus 1; assay: Antiviral activity against Human immunodeficiency virus 1 isolate 5 harboring Gag-capsid I138M, V159I, T280V and S310T mutant gene and protease I13V, D30N, L33I, E35D, M36I, S37N, M46I/L, I54V, I62V, L63P, I66M/I, A71N/T, I72T/I, V82L/V, N88D, L90M and I93L/I mutant gene infected in human MT-2 cells by XTT-assay relative to wild-type; method in brief: as §1
[7] = test system: Human immunodeficiency virus 1; assay: Antiviral activity against Human immunodeficiency virus 1 isolate 31 harboring Gag-capsid I138L, S173T, V215L, I223N, M228L, G248Q, N252H, T280V and E312D mutant gene and protease I13V, K14R/K, M36I, S37N, I64V, H69K and I72V mutant gene infected in human MT-2 cells by XTT-assay relative to wild-type; method in brief: as §1
[8] = test system: Human immunodeficiency virus 1; assay: Antiviral activity against Human immunodeficiency virus 1 isolate 8 harboring Gag-capsid V215T mutant gene and protease L10I, L24I, L33F, S37N, R41K, I54V, D60E, I62V, L63P, A71V, V77I, V82A and I84V mutant gene infected in human MT-2 cells by XTT-assay relative to wild-type; method in brief: as §1
[9] = test system: Human immunodeficiency virus 1; assay: Antiviral activity against Human immunodeficiency virus 1 isolate 28 harboring Gag-capsid I138M mutant gene and protease L10I, I13V, L23I, L33F, S37N, M46I, I54V, K55R, R57K, Q58E, D60E, I62V, L63P, A71I, I72V, L76V, V77I, V82A, I84V, I85V, L89M, L90M and I93L mutant gene infected in human MT-2 cells by XTT-assay relative to wild-type; method in brief: as §1
[10] = test system: Human immunodeficiency virus 1; assay: Antiviral activity against Human immunodeficiency virus 1 isolate 34 harboring Gag-capsid I138L, I147L, V159I, V215L, T280V, A309C, S310T, E312D and G357S mutant gene and protease L10I, I13V, E35D, S37N, I62V, L63P and I64M mutant gene infected in human MT-2 cells by XTT-assay relative to wild-type; method in brief: as §1
[11] = test system: Human immunodeficiency virus 1; assay: Antiviral activity against Human immunodeficiency virus 1 isolate 9 harboring Gag-capsid I138L, A146S, I147L, V215L, N252H, T280A, A340G and E345D mutant gene and protease L10I, I13V, K20M, L33V, M36I, S37N, I54V, R57K, I62V, L63P, I66L, A71V, G73S, P79A, I84V and L90M mutant gene infected in human MT-2 cells by XTT-assay relative to wild-type; method in brief: as §1
[12] = test system: Human immunodeficiency virus 1; assay: Antiviral activity against Human immunodeficiency virus 1 isolate 38 harboring Gag-capsid I138L, I147L, V215L, H219Q/H, I223V, N252H, P292S, A336S/A and A340G mutant gene and protease E35D, S37A and L63P mutant gene infected in human MT-2 cells by XTT-assay relative to wild-type; method in brief: as §1
[13] = test system: Human immunodeficiency virus 1; assay: Antiviral activity against Human immunodeficiency virus 1 isolate 32 harboring Gag-capsid, I138L, A146P, I147L, V159I, V215L, I223A, N252S/N, T280V and S310T and protease R41K/R, I62V, L63P, V77I and I93L mutant gene infected in human MT-2 cells by XTT-assay relative to wild-type; method in brief: as §1
[14] = test system: Human immunodeficiency virus 1; assay: Antiviral activity against Human immunodeficiency virus 1 isolate 26 harboring Gag-capsid I138L, A146S, I147L, E312D, A326S, L337M, and A340G mutant gene and protease T4S, L10F, V11L, I13V, I15V, K20A, V32I, L33F, M36I, S37D, K43T, M46I, I54L, I62V, L63P, A71I, I72K, G73T, I84V,I85V, L89V and L90M mutant gene infected in human MT-2 cells by XTT-assay relative to wild-type; method in brief: as §1
[15] = test system: Human immunodeficiency virus 1; assay: Antiviral activity against Human immunodeficiency virus 1 isolate 3 harboring Gag-capsid I138L, A146P, I147L, V159I, S176A, V215L, H219Q/H, T242N, G248A, T280V, A340G and G357S mutant gene and protease L10I, T31S/T, V32I, M36I/M, S37C, R41K, M46I, F53L, I54V, R57K, L63P, I64V, A71V, V82A and L90M mutant gene infected in human MT-2 cells by XTT-assay relative to wild-type; method in brief: as §1
[16] = test system: Human immunodeficiency virus 1; assay: Antiviral activity against Human immunodeficiency virus 1 isolate 22 harboring Gag-capsid V215L, H219Q, I223V, N252S, P255A, L268M and A340G mutant gene and Protease L19I, E35D, M36I, S37N, L63P, V77I and I93L mutant gene infected in human MT-2 cells by XTT-assay relative to wild-type; method in brief: as §1
[17] = test system: Human immunodeficiency virus 1; assay: Antiviral activity against Human immunodeficiency virus 1 isolate 4 harboring Gag-capsid A146P, V159I, K162R, Q182S, T186I, V215L, I223G/V, N252G, P255A, E260D, E312D and G357S mutant gene and protease L10R, S37N, M46L, I62V, L63P, A71V, T74S, V82T, L90M and I93L mutant gene infected in human MT-2 cells by XTT-assay relative to wild-type; method in brief: as §1
[18] = test system: Human immunodeficiency virus 1; assay: Antiviral activity against Human immunodeficiency virus 1 isolate 10 harboring Gag-capsid I138L, I147L, V159I, V215L, G248A, I256V, T280V, R286K and N315H mutant gene and protease L10I, K20R, E35D, M36I, S37N, R41K, K45R, F53L, I54V, L63P, I64V, A71T, V82A, L90M and I93L mutant gene infected in human MT-2 cells by XTT-assay relative to wild-type; method in brief: as §1
[19] = test system: Human immunodeficiency virus 1; assay: Antiviral activity against Human immunodeficiency virus 1 isolate 23 harboring Gag-capsid I138L, V215L, E319D, A340G, G357S and V362I mutant gene and protease L10V, V11L, V32I, L33F, E34Q, E35D, M36L, S37T, M46I, I47V, G48V, I54M, I62V, L63P, I64V, I72V, T74S, V77I, V82A, I84V and T91S mutant gene infected in human MT-2 cells by XTT-assay relative to wild-type; method in brief: as §1
[20] = test system: Human immunodeficiency virus 1; assay: Antiviral activity against Human immunodeficiency virus 1 isolate 35 harboring Gag-capsid V159I, I223T, N252S, A326S/A, A340G and G357S mutant gene and protease I15V, G16E, E35D, S37N, L63H and I72V mutant gene infected in human MT-2 cells by XTT-assay relative to wild-type; method in brief: as §1

| SMILES | fold change (FC) [1] | fold change (FC) [2] | fold change (FC) [3] | fold change (FC) [4] | fold change (FC) [5] | fold change (FC) [6] | fold change (FC) [7] | fold change (FC) [8] | fold change (FC) [9] | fold change (FC) [10] | fold change (FC) [11] | fold change (FC) [12] | fold change (FC) [13] | fold change (FC) [14] | fold change (FC) [15] | fold change (FC) [16] | fold change (FC) [17] | fold change (FC) [18] | fold change (FC) [19] | fold change (FC) [20] |
| --- | --- | --- | --- | --- | --- | --- | --- | --- | --- | --- | --- | --- | --- | --- | --- | --- | --- | --- | --- | --- |
| Cc1cccc(C)c1OCC(=O)N[C@@H](Cc1ccccc1)[C@@H](O)C[C@H](Cc1ccccc1)NC(=O)[C@H](C(C)C)N1CCCNC1=O [LOPINAVIR] | 1.6 | 0.8 | 0.6 | 89.3 | 22.1 | 12.1 | 1.1 | 28.7 | 99.3 | 1.4 | 16.5 | 0.9 | 0.5 | 46.5 | 13 | 0.9 | 15.2 | 15.3 | 203 | 1 |
| COC(=O)N[C@H](C(=O)N[C@@H](Cc1ccccc1)[C@@H](O)CN(Cc1ccc(-c2ccccn2)cc1)NC(=O)[C@@H](NC(=O)OC)C(C)(C)C)C(C)(C)C [ATAZANAVIR] | 1.8 | 1.4 | 0.8 | 3.2 | 62.9 | 63.2 | 1.9 | 29 | 14.4 | 1.6 | 44.4 | 1.2 | 1.2 | 571 | 15.1 | 1.3 | 13.3 | 8.5 | 521 | 0.9 |
